The subject of series [1] is NCI-H460. The experiment in a line: Antiproliferative activity against human NCI-H460 cells after 72 hrs by CellTiter 96 aqueous nonradioactive cell proliferation assay. It counts as functional, cell-based. The settings on record: NCI-H460, 72 h. A digest of the protocol:
(§1)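 Antiproliferation in cultured tumour cells, at least 3 replicate wells per concentration per experiment. NCI-H460 came from ATCC. M14, NCI/ADR-RES, OVCAR-4, HCT-15, ACHN and SF-295 came from the National Cancer Institute. IC50 reported from single experiments where no SD is given.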

Series [2] deals with M14. The experiment in a line: Antiproliferative activity against human M14 cells after 72 hrs by CellTiter 96 aqueous nonradioactive cell proliferation assay. In kind it is functional, cell-based. The settings on record: M14, 72 h. A digest of the protocol: as §1
The nature of series [3]: Drug uptake in tumor of human NCI-H460 cells xenografted in Crl:NU(NCr)-Foxn1 nu mouse at 40 mg/kg, ip measured at 3 hrs post injection by LC-MS analysis. In kind it is ADME, organism-based, Neoplasm. The settings on record: in vivo. In short, it runs like this:
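Male Nu/Nu mice, some bearing NCI-H460 or LOX-IMVI xenografts, given a single ip dose at 3 mL/kg. Organic vehicle components were dissolved first, with the aqueous part added gradually. Mice were euthanized at 1 h or 3 h. Cardiac blood was taken into NaEDTA/NaF plasma separator tubes. Quantification used loratadine internal standard against a spiked blank-plasma curve. Tumours were run as duplicate ~200 mg samples homogenized in 3% SDS and extracted twice with ethyl acetate, assuming 1 g tissue = 1 mL.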
(Xenograft models place foreign cells or tissue in a host animal.)

Series [4] concerns EKVX. The experiment in a line: Antiproliferative activity against taxane-resistant human EKVX cells after 72 hrs by CellTiter 96 aqueous nonradioactive cell proliferation assay. In kind it is functional, cell-based.
In series [5] the test system is UO-31. Kind of series: Antiproliferative activity against taxane-resistant human UO31 cells after 72 hrs by CellTiter 96 aqueous nonradioactive cell proliferation assay. It counts as functional, cell-based. The following applies: UO-31, 72 h.
The subject of series [6] is ACHN. The experiment in a line: Antiproliferative activity against taxane-resistant human ACHN cells after 72 hrs by CellTiter 96 aqueous nonradioactive cell proliferation assay. It counts as functional, cell-based. A digest of the protocol: as §1
Series [7] concerns HCT-15. The experiment in a line: Antiproliferative activity against taxane-resistant human HCT15 cells after 72 hrs by CellTiter 96 aqueous nonradioactive cell proliferation assay. In kind it is functional, cell-based. The following applies: HCT-15, 72 h. In short, it runs like this: as §1
For series [8], the system named is SF-295. Kind of series: Antiproliferative activity against taxane-resistant human SF295 cells after 72 hrs by CellTiter 96 aqueous nonradioactive cell proliferation assay. The following applies: SF-295, 72 h. It counts as functional, cell-based. A digest of the protocol:
as §1

Series [9] relates to OVCAR-4. Kind of series: Antiproliferative activity against taxane-resistant human OVCAR4 cells after 72 hrs by CellTiter 96 aqueous nonradioactive cell proliferation assay. In kind it is functional, cell-based. The settings on record: OVCAR-4, 72 h. A digest of the protocol:
as §1

The test system of series [10] is NCI/ADR-RES. The experiment in a line: Antiproliferative activity against taxane-resistant human NCI/ADR-RES cells after 72 hrs by CellTiter 96 aqueous nonradioactive cell proliferation assay. In kind it is functional, cell-based. A digest of the protocol: as §1

A value given as a limit tells only on which side of the number the result lay.

Consider `C=CC[C@H]1C[C@]2([C@@H](C)Cc3ccc(OC)c(NC(C)=O)c3)OCOC2=CC1=O`, for which the figures for the IC50 in series [1] and in series [2] were 310 nM and 85 nM, respectively.
On the same counts, the results for `C=CC[C@H]1C[C@]2([C@@H](C)Cc3ccc(OC)c(N4CCOCC4)c3)OCOC2=CC1=O` are above 20000 nM and above 20000 nM.
For the compound `C=CC[C@H]1C[C@]2([C@H](C)Cc3cc(F)c(OC)cc3F)OCOC2=CC1=O`, the IC50 (in general, the concentration that gives 50% inhibition) in series [1] came to 35 nM; in [2], 10 nM.
With `C=CC[C@H]1C[C@]2([C@@H](C)Cc3cc(F)c(OC)cc3F)OCOC2=CC1=O`, the Drug uptake entry in [3] was “Active”. Further, the IC50 in [1] stood at 59 nM; in series [2] it was 30 nM.
Turning to `C=CC[C@H]1C[C@]2([C@@H](C)Cc3cc(C)c(OC)cc3F)OCOC2=CC1=O`, the IC50 in series [1] was determined as 650 nM; in series [2], 230 nM.
On the same counts, the results for `C=CC[C@H]1C[C@]2(C(C)Cc3ccc(OC)c(OC(C)=O)c3)OCOC2=CC1=O` (stereo partly specified) are 110 nM and 16 nM.
For `C=CC[C@H]1C[C@]2([C@H](C)Cc3c(F)cc(OC)cc3F)OCOC2=CC1=O`, the values for the IC50 in [1] and in series [2] were 2500 nM and 320 nM, respectively.
Take `C=CC[C@H]1C[C@]2([C@@H](C)Cc3cc(N)c(OC)cc3F)OCOC2=CC1=O`: the figures for the IC50 in series [1] and in [2] were 160 nM and 29 nM, respectively.
Regarding `C=CC[C@H]1C[C@]2([C@H](C)Cc3ccc(OC)c(F)c3F)OCOC2=CC1=O`, the IC50 in [1] was determined as 3300 nM; in series [2] it was 3800 nM.
On the same counts, the results for `C=CC[C@H]1C[C@]2([C@@H](C)Cc3ccc(OC)c(C(N)=O)c3)OCOC2=CC1=O` are 66 nM and 12 nM.
For `C=CC[C@H]1C[C@]2([C@@H](C)Cc3cnc(OC)c(OC)c3)OCOC2=CC1=O`, the IC50 in [1] and in series [2] was above 20000 nM throughout.
With `C=CC[C@H]1C[C@]2([C@@H](C)Cc3ccc(OC(F)(F)F)cc3)OCOC2=CC1=O`, the IC50 in series [1] is 3800 nM; in series [2], above 20000 nM.
For `C=CC[C@H]1C[C@]2([C@@H](C)Cc3cc(OC)c(OC)cc3F)OCOC2=CC1=O`, the values for the IC50 in [1] and in series [2] were 120 nM and 14 nM, respectively.
Consider `C=CC[C@H]1C[C@]2([C@@H](C)Cc3ccc(OC)c(Cl)c3)OCOC2=CC1=O`, for which the results for the IC50 in series [1] and in [2] were 640 nM and 240 nM, respectively.
Consider `C=CC[C@H]1C[C@]2([C@@H](C)Cc3ccc(O)cc3)OCOC2=CC1=O`, for which the IC50 in [1] and in [2] was above 20000 nM throughout.
As for `C=CC[C@H]1C[C@]2([C@H](C)Cc3ccc(OC)c(OC)c3)OCOC2=CC1=O`, the values for the IC50 in series [1] and in series [2] were 320 nM and 300 nM, respectively.
In the case of `C=CC[C@H]1C[C@]2([C@@H](C)Cc3ccc(OC)c(C)c3)OCOC2=CC1=O`, the IC50 in series [1] stood at 630 nM; in series [2] it was 410 nM.
For the compound `C=CC[C@H]1C[C@]2([C@@H](C)Cc3ccc(OC)c(O)c3)OCOC2=CC1=O`, the results for the IC50 in series [1] and in series [2] were 80 nM and 8 nM, respectively.
Consider `C=CC[C@H]1C[C@]2([C@@H](C)Cc3ccc(OC)nc3)OCOC2=CC1=O`, for which the IC50 in [1] amounted to 330 nM; in [2] it was 180 nM.
Turning to `C=CC[C@@H]1C[C@]2([C@@H](C)Cc3ccc(OC)c(OC)c3)OCOC2=CC1=O`, the IC50 in series [1] and in series [2] was above 4000 nM throughout.
Consider `C=CC[C@H]1C[C@]2([C@@H](C)Cc3ccc(OC(C)=O)cc3)OCOC2=CC1=O`, for which the IC50 in [1] and in series [2] was above 20000 nM in each case.
Turning to `C=CC[C@H]1C[C@]2(C(C)Cc3ccc(OCC)cc3)OCOC2=CC1=O` (stereo partly specified), the IC50 stood at 280 nM in [1] and 650 nM in [2].
`C=CC[C@H]1C[C@]2([C@@H](C)Cc3ccccc3)OCOC2=CC1=O`: the IC50 in series [1] was determined as 9700 nM; in [2] it was 5100 nM.
As for `C=CC[C@H]1C[C@]2([C@@H](C)Cc3cccc(OC)c3)OCOC2=CC1=O`, the IC50 stood at 10600 nM in series [1] and 8800 nM in series [2].
Turning to `C=CC[C@H]1C[C@]2(C(C)Cc3ccc(OC)c(N)c3)OCOC2=CC1=O` (stereo partly specified), the IC50 in series [1] was found to be 180 nM; in [2] it was 49 nM.
For the compound `C=CC[C@@H]1C[C@]2([C@H](C)Cc3ccc(OC)c(OC)c3)OCOC2=CC1=O`, the IC50 in series [1] and in series [2] was above 4000 nM each time.
Regarding `C=CC[C@H]1C[C@]2([C@@H](C)Cc3ccc(OC)c(C#N)c3)OCOC2=CC1=O`, the IC50 in series [1] is 340 nM; in series [2], 180 nM.
On the same counts, the results for `C=CC[C@H]1C[C@]2(C(CC)Cc3ccc(OC)c(OC)c3)OCOC2=CC1=O` (mixture of isomers) are 11000 nM and 2600 nM.
Take `C=CC[C@H]1C[C@]2([C@@H](C)Cc3cc(C#N)c(OC)cc3F)OCOC2=CC1=O`: the IC50 in series [1] is 150 nM; in series [2], 37 nM.
Regarding `C=CC[C@H]1C[C@]2([C@@H](C)Cc3cnc(OC)cc3F)OCOC2=CC1=O`, the concentration for half-maximal inhibition (IC50) is above 20000 nM in [1] and 8000 nM in series [2].
Turning to `C=CC[C@H]1C[C@]2(CCc3ccc(OC)c(OC)c3)OCOC2=CC1=O`, the IC50 was 3200 nM in series [1] and 2000 nM in [2].
As for `C=CC[C@H]1C[C@]2(C(C)Cc3cc(C(N)=O)c(OC)cc3F)OCOC2=CC1=O` (stereo partly specified), the IC50 in series [1] was determined as 330 nM; in [2] it was 4 nM.
In the case of `C=CC[C@H]1C[C@]2([C@@H](C)Cc3ccc(OC)c(C(=O)NC)c3)OCOC2=CC1=O`, the IC50 in series [1] turned out to be 1100 nM; in series [2], 1400 nM.
As for `CC(=O)O[C@H]1C(=O)[C@@]2(C)[C@H]([C@H](OC(=O)c3ccccc3)[C@]3(O)C[C@H](OC(=O)[C@H](O)[C@@H](NC(=O)c4ccccc4)c4ccccc4)C(C)=C1C3(C)C)[C@]1(OC(C)=O)CO[C@@H]1C[C@@H]2O` [PACLITAXEL], the IC50 in [4] is 150 nM; in series [5] it was 240 nM; in [6] it was 80 nM; in series [7], 190 nM; in [8], 56 nM; in series [9], above 600 nM. Also, the IC50 in series [10] was above 9 µM.
In the case of `C=CC[C@H]1C[C@]2([C@H](C)Cc3ccc(OC)cc3)OCOC2=CC1=O`, the results for the IC50 in [1] and in [2] were 120 nM and 81 nM, respectively.
Take `C=CC[C@H]1C[C@]2([C@@H](C)Cc3ccc(OC)cc3)OCOC2=CC1=O`: the IC50 in [1] worked out at 90 nM; in series [2], 20 nM.
In the case of `C=CC[C@H]1C[C@]2([C@@H](C)Cc3cc(NC(C)=O)c(OC)cc3F)OCOC2=CC1=O`, the results for the IC50 in series [1] and in series [2] were 71 nM and 52 nM, respectively.
On the same counts, the results for `C=CC[C@H]1C[C@]2([C@@H](C)Cc3cc(O)c(OC)cc3F)OCOC2=CC1=O` are 33 nM and 9 nM.
`C=CC[C@H]1C[C@]2(C(C)Cc3ccc(F)cc3)OCOC2=CC1=O` (stereo partly specified): the IC50 in series [1] and in series [2] was above 20000 nM each time.
As to `C=CC[C@H]1C[C@]2([C@@H](C)Cc3ccc(OC)c(F)c3)OCOC2=CC1=O`, the values for the IC50 in series [1] and in series [2] were 90 nM and 8 nM, respectively.
